Assay results published in ChEMBL document CHEMBL1126625, “7-Azetidinylquinolones as antibacterial agents. Synthesis and structure-activity relationships” (J Med Chem, 1993).
Values after ≈ are worked out from the molar mass of the structure shown.

How the values were obtained:
Staphylococcus aureus [1] = test: Minimum inhibitory concentration (MIC) preventing growth of […]; assay type: functional
Escherichia coli [2] = test: Minimum inhibitory concentration (MIC)preventing growth of Escherichia coli; assay type: functional
Enterococcus faecalis = test: Minimum inhibitory concentration (MIC) preventing growth of Streptococcus faecalis ATCC 10541; assay type: functional
Pseudomonas aeruginosa [3] = test: Minimum inhibitory concentration (MIC)preventing growth of Pseudomonas aeruginosa; assay type: functional
Staphylococcus aureus [4] = test: Efficacy on systemic infections after oral administration in mice was determined against […] HS-93; assay type: functional
Procedure, shortened: (§1)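 Mouse protection test using 4 groups of 10 mice. Mice were infected intraperitoneally with a bacterial suspension slightly above LD100. A single oral dose was given immediately after infection, with four doses, one per group, chosen from in vitro activity. Survival was scored after one week, and ED50 (total mg/kg protecting 50% of mice) was interpolated from group survival rates.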

Bacillus cereus = test: Minimum inhibitory concentration (MIC) preventing growth of Bacillus cereus; assay type: functional
Morganella morganii = test: Minimum inhibitory concentration (MIC) preventing growth of Morganella morganii; assay type: functional
Mus musculus [5] = test: Blood level after oral administration in mice (50 mg/kg) was determined (area under the concentration-time curve recorded at 0.5, 1, 2, and 4 hour after dosing); assay type: ADME, organism-based; set-up: dose 50 mg/kg, time < 4 hr, route oral; conditions: in vivo
Procedure, shortened: (§2)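 Single oral dose of 50 mg/kg to mice. Blood taken from groups of six mice at 0.5, 1, 2 and 4 h after dosing. Serum levels measured by disk agar diffusion bioassay with Bacillus subtilis ATCC 6633 on Seed Agar, plates incubated 18 h at 37 °C, giving total activity in serum. AUC 0-4 h expressed as μg/mL […].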

Proteus vulgaris = test: Minimum inhibitory concentration (MIC) preventing growth of Proteus vulgaris; assay type: functional
Pseudomonas aeruginosa [6] = test: Efficacy on systemic infections after oral administration in mice was determined against Pseudomonas aeruginosa HS-116; assay type: functional; procedure, shortened: as §1
Bacillus subtilis = test: Minimum inhibitory concentration (MIC) preventing growth of Bacillus subtilis; assay type: functional
Escherichia coli [7] = test: Efficacy on systemic infections after oral administration in mice was determined against Escherichia coli HM-42; assay type: functional; procedure, shortened: as §1
Klebsiella pneumoniae = test: Minimum inhibitory concentration (MIC)preventing growth of Klebsiella pneumoniae; assay type: functional
[8] = tested on: Staphylococcus epidermidis; test: Minimum inhibitory concentration (MIC) preventing growth of Staphylococcus epidermidis; assay type: functional
Enterobacter cloacae = test: Minimum inhibitory concentration (MIC)preventing growth of Enterobacter cloacae; assay type: functional
Mus musculus [9] = test: Blood level after oral administration in mice (50 mg/kg) was determined by bioassay procedure and represent total activity present in the serum; assay type: ADME, organism-based; conditions: in vivo; procedure, shortened: as §2

| SMILES | MIC (Staphylococcus aureus [1]) | MIC (Escherichia coli [2]) | MIC (Enterococcus faecalis) | MIC (Pseudomonas aeruginosa [3]) | ED50 (Staphylococcus aureus [4]) | MIC (Bacillus cereus) | MIC (Morganella morganii) | AUC (Mus musculus [5]) | MIC (Proteus vulgaris) | ED50 (Pseudomonas aeruginosa [6]) | MIC (Bacillus subtilis) | ED50 (Escherichia coli [7]) | MIC (Klebsiella pneumoniae) | MIC [8] | MIC (Enterobacter cloacae) | AUC (Mus musculus [9]) |
| --- | --- | --- | --- | --- | --- | --- | --- | --- | --- | --- | --- | --- | --- | --- | --- | --- |
| CNC1(C)CN(c2cc3c(cc2F)c(=O)c(C(=O)O)cn3C2CC2)C1 | 0.25 µg/mL (≈ 0.724 µM) | 0.06 µg/mL (≈ 0.174 µM) | 1 µg/mL (≈ 2.9 µM) | 2 µg/mL (≈ 5.79 µM) | 16.5 mg/kg | 0.25 µg/mL (≈ 0.724 µM) | 0.06 µg/mL (≈ 0.174 µM) | 8400 ng·h/mL | 0.25 µg/mL (≈ 0.724 µM) | 69.8 mg/kg | 0.06 µg/mL (≈ 0.174 µM) | 1.9 mg/kg | 0.06 µg/mL (≈ 0.174 µM) | 0.25 µg/mL (≈ 0.724 µM) | 0.12 µg/mL (≈ 0.347 µM) | – |
| CCNC1CN(c2cc3c(cc2F)c(=O)c(C(=O)O)cn3C2CC2)C1 | 0.25 µg/mL (≈ 0.724 µM) | 0.06 µg/mL (≈ 0.174 µM) | 2 µg/mL (≈ 5.79 µM) | 2 µg/mL (≈ 5.79 µM) | – | 0.25 µg/mL (≈ 0.724 µM) | 0.5 µg/mL (≈ 1.45 µM) | 18100 ng·h/mL | 0.25 µg/mL (≈ 0.724 µM) | – | 0.06 µg/mL (≈ 0.174 µM) | – | 0.06 µg/mL (≈ 0.174 µM) | 0.25 µg/mL (≈ 0.724 µM) | 0.06 µg/mL (≈ 0.174 µM) | – |
| CN(C)C1(C)CN(c2c(F)cc3c(=O)c(C(=O)O)cn(C4CC4)c3c2F)C1 | 0.25 µg/mL (≈ 0.662 µM) | 0.12 µg/mL (≈ 0.318 µM) | 1 µg/mL (≈ 2.65 µM) | 2 µg/mL (≈ 5.3 µM) | 7.4 mg/kg | 0.25 µg/mL (≈ 0.662 µM) | 0.25 µg/mL (≈ 0.662 µM) | – | 0.5 µg/mL (≈ 1.32 µM) | 70.2 mg/kg | 0.06 µg/mL (≈ 0.159 µM) | 1.4 mg/kg | 0.25 µg/mL (≈ 0.662 µM) | 0.25 µg/mL (≈ 0.662 µM) | 0.12 µg/mL (≈ 0.318 µM) | – |
| CC1(N)CN(c2nc3c(cc2F)c(=O)c(C(=O)O)cn3C(C)(C)C)C1 | 0.12 µg/mL (≈ 0.344 µM) | 0.06 µg/mL (≈ 0.172 µM) | 1 µg/mL (≈ 2.87 µM) | 2 µg/mL (≈ 5.74 µM) | – | 0.12 µg/mL (≈ 0.344 µM) | 0.12 µg/mL (≈ 0.344 µM) | – | 0.25 µg/mL (≈ 0.718 µM) | – | 0.015 µg/mL (≈ 0.0431 µM) | – | 0.015 µg/mL (≈ 0.0431 µM) | 0.12 µg/mL (≈ 0.344 µM) | 0.12 µg/mL (≈ 0.344 µM) | 11300 ng·h/mL |
| NCC1CN(c2c(F)cc3c(=O)c(C(=O)O)cn(C4CC4)c3c2F)C1 | 0.12 µg/mL (≈ 0.344 µM) | 0.25 µg/mL (≈ 0.716 µM) | 0.12 µg/mL (≈ 0.344 µM) | 2 µg/mL (≈ 5.73 µM) | – | 0.12 µg/mL (≈ 0.344 µM) | 0.25 µg/mL (≈ 0.716 µM) | 1700 ng·h/mL | 1 µg/mL (≈ 2.86 µM) | – | 0.06 µg/mL (≈ 0.172 µM) | – | 0.25 µg/mL (≈ 0.716 µM) | 0.12 µg/mL (≈ 0.344 µM) | 0.25 µg/mL (≈ 0.716 µM) | – |
| CN(C)C1CN(c2cc3c(cc2F)c(=O)c(C(=O)O)cn3C2CC2)C1 | 0.12 µg/mL (≈ 0.347 µM) | 0.06 µg/mL (≈ 0.174 µM) | 1 µg/mL (≈ 2.9 µM) | 2 µg/mL (≈ 5.79 µM) | 35.6 mg/kg | 0.12 µg/mL (≈ 0.347 µM) | 0.12 µg/mL (≈ 0.347 µM) | 10600 ng·h/mL | 0.12 µg/mL (≈ 0.347 µM) | 44.5 mg/kg | 0.015 µg/mL (≈ 0.0434 µM) | 1.3 mg/kg | 0.015 µg/mL (≈ 0.0434 µM) | 0.12 µg/mL (≈ 0.347 µM) | 0.06 µg/mL (≈ 0.174 µM) | – |
| CNC1(C)CN(c2cc3c(cc2F)c(=O)c(C(=O)O)cn3C(C)(C)C)C1 | 0.25 µg/mL (≈ 0.692 µM) | 0.25 µg/mL (≈ 0.692 µM) | 0.5 µg/mL (≈ 1.38 µM) | 4 µg/mL (≈ 11.1 µM) | – | 0.25 µg/mL (≈ 0.692 µM) | 0.5 µg/mL (≈ 1.38 µM) | – | 0.5 µg/mL (≈ 1.38 µM) | – | 0.06 µg/mL (≈ 0.166 µM) | – | 0.06 µg/mL (≈ 0.166 µM) | 0.25 µg/mL (≈ 0.692 µM) | 0.25 µg/mL (≈ 0.692 µM) | 4600 ng·h/mL |
| CC1(N)CN(c2cc3c(cc2F)c(=O)c(C(=O)O)cn3C(C)(C)C)C1 | 0.25 µg/mL (≈ 0.72 µM) | 0.12 µg/mL (≈ 0.345 µM) | 0.5 µg/mL (≈ 1.44 µM) | 2 µg/mL (≈ 5.76 µM) | – | 0.25 µg/mL (≈ 0.72 µM) | 0.25 µg/mL (≈ 0.72 µM) | – | 0.25 µg/mL (≈ 0.72 µM) | – | 0.06 µg/mL (≈ 0.173 µM) | – | 0.12 µg/mL (≈ 0.345 µM) | 0.12 µg/mL (≈ 0.345 µM) | 0.25 µg/mL (≈ 0.72 µM) | 5400 ng·h/mL |
| CNC1CN(c2cc3c(cc2F)c(=O)c(C(=O)O)cn3C2CC2)C1 | 0.25 µg/mL (≈ 0.754 µM) | 0.03 µg/mL (≈ 0.0905 µM) | 1 µg/mL (≈ 3.02 µM) | 0.5 µg/mL (≈ 1.51 µM) | 36.3 mg/kg | 0.12 µg/mL (≈ 0.362 µM) | 0.03 µg/mL (≈ 0.0905 µM) | 4200 ng·h/mL | 0.25 µg/mL (≈ 0.754 µM) | 145 mg/kg | 0.03 µg/mL (≈ 0.0905 µM) | 3.8 mg/kg | 0.03 µg/mL (≈ 0.0905 µM) | 0.12 µg/mL (≈ 0.362 µM) | 0.03 µg/mL (≈ 0.0905 µM) | – |
| CN(C)C1CN(c2c(F)cc3c(=O)c(C(=O)O)cn(C4CC4)c3c2F)C1 | 0.25 µg/mL (≈ 0.688 µM) | 0.06 µg/mL (≈ 0.165 µM) | 1 µg/mL (≈ 2.75 µM) | 2 µg/mL (≈ 5.5 µM) | 19.8 mg/kg | 0.25 µg/mL (≈ 0.688 µM) | 0.12 µg/mL (≈ 0.33 µM) | 38200 ng·h/mL | 0.25 µg/mL (≈ 0.688 µM) | 90.8 mg/kg | 0.015 µg/mL (≈ 0.0413 µM) | 1.7 mg/kg | 0.06 µg/mL (≈ 0.165 µM) | 0.25 µg/mL (≈ 0.688 µM) | 0.06 µg/mL (≈ 0.165 µM) | – |
| CC1(N)CN(c2cc3c(cc2F)c(=O)c(C(=O)O)cn3C2CC2)C1 | 0.12 µg/mL (≈ 0.362 µM) | 0.06 µg/mL (≈ 0.181 µM) | 0.5 µg/mL (≈ 1.51 µM) | 0.5 µg/mL (≈ 1.51 µM) | 36.1 mg/kg | 0.12 µg/mL (≈ 0.362 µM) | 0.06 µg/mL (≈ 0.181 µM) | 7000 ng·h/mL | 0.06 µg/mL (≈ 0.181 µM) | 62.2 mg/kg | 0.06 µg/mL (≈ 0.181 µM) | 2.7 mg/kg | 0.12 µg/mL (≈ 0.362 µM) | 0.12 µg/mL (≈ 0.362 µM) | 0.12 µg/mL (≈ 0.362 µM) | – |
